Source: ChEMBL document CHEMBL4041524, “Synthesis and Characterization of a Novel γ-Aminobutyric Acid Type A (GABAA) Receptor Ligand That Combines Outstanding Metabolic Stability, Pharmacokinetics, and Anxiolytic Efficacy” (J Med Chem, 2016)
Activity calls are given as the source filed them. The rule behind the calls is not given here.

How the values were obtained:
Mus musculus [1] = assay: Toxicity in Swiss mouse assessed as change in motor coordination by measuring number of falls from the rotating rod at 10 mg/kg, ip administered 30 mins prior to testing measured for 2 mins by rotarod test relative to control; assay type: organism-based; settings: in vivo
Procedure, shortened: (§1)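 The same mice used for marble burying were placed on a rotarod at 4 r.p.m. for 2 min. No fall was scored success, one fall partial, and two falls failure.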

[2] = Drug uptake in Sprague-Dawley rat brain at 10 mg/kg, po measured after 120 mins by LC-MS/MS analysis; assay type: ADME, organism-based; settings: read-out: Drug uptake
Procedure, shortened: (§2)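 Sprague-Dawley rats (n = 3 per time point) were given 10 mg/kg p.o. Total plasma concentrations were taken at 15, 30, 60 and 120 min. Brain levels of the dosed ligand and of the carboxylic acid metabolite were taken at 60 or 120 min.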

[3] = molecular target: T1, GABA-A receptor; alpha-1/beta-3/gamma-2 (Homo sapiens) (UniProt P14867+P18507+P28472); assay: Modulation of recombinant GABA alpha1beta3gamma2 receptor (unknown origin) expressed in Xenopus laevis oocytes assessed as change in GABA-induced EC(3 to 6) current at 1 uM by two-electrode voltage clamp assay; assay type: cell-based
Procedure, shortened: (§3)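 Xenopus laevis oocytes expressing α1, α2, α3 or α5 β3γ2 GABAARs were recorded by two-electrode voltage clamp. Modulation of the GABA EC3-6 current (taken as 100%) was tested at 100 nM, 1 μM and 10 μM in the same cells. Values are mean ± SEM, n = 3–4.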

[4] = Total plasma concentration in Sprague-Dawley rat at 10 mg/kg, po measured after 15 mins by LC-MS/MS analysis; assay type: ADME, organism-based; procedure, shortened: as §2
Mus musculus [5] = assay: Toxicity in Swiss mouse assessed as change in motor coordination by measuring number of falls from the rotating rod at 30 mg/kg, ip administered 30 mins prior to testing measured for 2 mins by rotarod test relative to control; assay type: organism-based; settings: in vivo; procedure, shortened: as §1
[6] = molecular target: T2, GABA-A receptor; alpha-3/beta-3/gamma-2 (Homo sapiens) (UniProt P18507+P28472+P34903); assay: Modulation of recombinant GABA alpha3beta3gamma2 receptor (unknown origin) expressed in Xenopus laevis oocytes assessed as change in GABA-induced EC(3 to 6) current by two-electrode voltage clamp assay; assay type: cell-based; procedure, shortened: as §3
[7] = Total plasma concentration in Sprague-Dawley rat at 10 mg/kg, po measured after 120 mins by LC-MS/MS analysis; assay type: ADME, organism-based; procedure, shortened: as §2
Liver [8] = assay: Metabolic stability in mouse liver microsomes assessed as compound remaining at 4 uM measured after 30 mins in presence of NADPH by LC-MS/MS analysis; assay type: ADME, microsome; settings: 0.5 h
Procedure, shortened: (§4)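 Human, mouse or rat liver microsomes were incubated with compound at 4 μM final for 30 min at 37 °C (n = 1). Percent of parent remaining was quantified by LC-MS/MS.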

[9] = molecular target: T3, GABA-A receptor; alpha-5/beta-3/gamma-2 (Homo sapiens) (UniProt P18507+P28472+P31644); assay: Modulation of recombinant GABA alpha5beta3gamma2 receptor (unknown origin) expressed in Xenopus laevis oocytes assessed as change in GABA-induced EC(3 to 6) current at 1 uM by two-electrode voltage clamp assay; assay type: cell-based; procedure, shortened: as §3
[10] = molecular target: T2, GABA-A receptor; alpha-3/beta-3/gamma-2 (Homo sapiens); assay: Modulation of recombinant GABA alpha3beta3gamma2 receptor (unknown origin) expressed in Xenopus laevis oocytes assessed as change in GABA-induced EC(3 to 6) current at 1 uM by two-electrode voltage clamp assay; assay type: cell-based; procedure, shortened: as §3
[11] = molecular target: T4, GABA-A receptor; alpha-2/beta-3/gamma-2 (Homo sapiens) (UniProt P18507+P28472+P47869); assay: Modulation of recombinant GABA alpha2beta3gamma2 receptor (unknown origin) expressed in Xenopus laevis oocytes assessed as change in GABA-induced EC(3 to 6) current by two-electrode voltage clamp assay; assay type: cell-based; procedure, shortened: as §3
Liver [12] = assay: Metabolic stability in human liver microsomes assessed as compound remaining at 4 uM measured after 30 mins in presence of NADPH by LC-MS/MS analysis; assay type: ADME, microsome; settings: 0.5 h; procedure, shortened: as §4
[13] = molecular target: T1, GABA-A receptor; alpha-1/beta-3/gamma-2 (Homo sapiens); assay: Modulation of recombinant GABA alpha1beta3gamma2 receptor (unknown origin) expressed in Xenopus laevis oocytes assessed as change in GABA-induced EC(3 to 6) current by two-electrode voltage clamp assay; assay type: cell-based; procedure, shortened: as §3
Liver [14] = assay: Metabolic stability in rat liver microsomes assessed as compound remaining at 4 uM measured after 30 mins in presence of NADPH by LC-MS/MS analysis; assay type: ADME, microsome; settings: 0.5 h; procedure, shortened: as §4
[15] = Total plasma concentration in Sprague-Dawley rat at 10 mg/kg, po measured after 30 mins by LC-MS/MS analysis; assay type: ADME, organism-based; procedure, shortened: as §2
[16] = molecular target: T4, GABA-A receptor; alpha-2/beta-3/gamma-2 (Homo sapiens); assay: Modulation of recombinant GABA alpha2beta3gamma2 receptor (unknown origin) expressed in Xenopus laevis oocytes assessed as change in GABA-induced EC(3 to 6) current at 100 nM by two-electrode voltage clamp assay; assay type: cell-based; procedure, shortened: as §3
[17] = molecular target: T4, GABA-A receptor; alpha-2/beta-3/gamma-2 (Homo sapiens); assay: Modulation of recombinant GABA alpha2beta3gamma2 receptor (unknown origin) expressed in Xenopus laevis oocytes assessed as change in GABA-induced EC(3 to 6) current at 1 uM by two-electrode voltage clamp assay; assay type: cell-based; procedure, shortened: as §3
[18] = molecular target: T2, GABA-A receptor; alpha-3/beta-3/gamma-2 (Homo sapiens); assay: Modulation of recombinant GABA alpha3beta3gamma2 receptor (unknown origin) expressed in Xenopus laevis oocytes assessed as change in GABA-induced EC(3 to 6) current at 10 uM by two-electrode voltage clamp assay; assay type: cell-based; procedure, shortened: as §3
[19] = molecular target: T2, GABA-A receptor; alpha-3/beta-3/gamma-2 (Homo sapiens); assay: Modulation of recombinant GABA alpha3beta3gamma2 receptor (unknown origin) expressed in Xenopus laevis oocytes assessed as change in GABA-induced EC(3 to 6) current at 100 nM by two-electrode voltage clamp assay; assay type: cell-based; procedure, shortened: as §3
[20] = molecular target: T3, GABA-A receptor; alpha-5/beta-3/gamma-2 (Homo sapiens); assay: Modulation of recombinant GABA alpha5beta3gamma2 receptor (unknown origin) expressed in Xenopus laevis oocytes assessed as change in GABA-induced EC(3 to 6) current at 10 uM by two-electrode voltage clamp assay; assay type: cell-based; procedure, shortened: as §3
[21] = Cytotoxicity against HEK293T cells assessed as viable cells measured after 18 hrs by CellTiter-Glo assay; assay type: cell-based, HEK-293T; settings: human, read-out: LD50
Procedure, shortened: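 HEK293T cells were exposed to compound for 18 h (n = 4). Viable cells were quantified with CellTiter-Glo, and LD50 was derived.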

Rattus norvegicus = assay: Anxiolytic like activity in water-deprived Sprague-Dawley rat assessed as increase in water drinking time during punished period at 30 mg/kg, po administered 30 prior to testing by Vogel conflict test relative to vehicle control; assay type: functional
Procedure, shortened: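 Water-deprived male Sprague-Dawley rats (n = 6–8) drank during unpunished and punished periods, with licking suppressed by mild shock in punished periods. Compounds were given 30 min before testing. Analysis was ANOVA with Dunnett's test.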

[22] = molecular target: T3, GABA-A receptor; alpha-5/beta-3/gamma-2 (Homo sapiens); assay: Modulation of recombinant GABA alpha5beta3gamma2 receptor (unknown origin) expressed in Xenopus laevis oocytes assessed as change in GABA-induced EC(3 to 6) current by two-electrode voltage clamp assay; assay type: cell-based; procedure, shortened: as §3
[23] = molecular target: T4, GABA-A receptor; alpha-2/beta-3/gamma-2 (Homo sapiens); assay: Modulation of recombinant GABA alpha2beta3gamma2 receptor (unknown origin) expressed in Xenopus laevis oocytes assessed as change in GABA-induced EC(3 to 6) current at 10 uM by two-electrode voltage clamp assay; assay type: cell-based; procedure, shortened: as §3
Mus musculus [24] = assay: Anxiolytic-like activity in Swiss Webster mouse marble burying model of anxiety assessed as suppression of marble burying activity at 30 mg/kg, ip administered 30 mins prior to test relative to vehicle-control; assay type: functional, organism-based
Procedure, shortened: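 Male NIH Swiss Webster mice (n = 10) received vehicle or compound at 10 or 30 mg/kg i.p. 30 min before marble burying testing. Sedation-like behaviour was noted by observation. Analysis was ANOVA with Dunnett's test vs vehicle.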

[25] = Total plasma concentration in Sprague-Dawley rat at 10 mg/kg, po measured after 60 mins by LC-MS/MS analysis; assay type: ADME, organism-based; procedure, shortened: as §2
Brain = assay: Drug metabolism in Sprague-Dawley rat brain assessed as (E)-8-ethynyl-6-(pyridin-2-yl)-4H-benzo[f]imidazo[1,5-a][1,4]diazepine-3-carboxylic acid formation at 10 mg/kg, po measured after 120 mins by LC-MS/MS analysis; assay type: ADME, organism-based; settings: in vivo, 2 h; procedure, shortened: as §2
[26] = molecular target: T1, GABA-A receptor; alpha-1/beta-3/gamma-2 (Homo sapiens); assay: Modulation of recombinant GABA alpha1beta3gamma2 receptor (unknown origin) expressed in Xenopus laevis oocytes assessed as change in GABA-induced EC(3 to 6) current at 10 uM by two-electrode voltage clamp assay; assay type: cell-based; procedure, shortened: as §3

**Q.** What does the source list for `C#Cc1ccc2c(c1)C(c1ccccn1)=NCc1c(C(=O)OCC)ncn1-2`?
**A.** Activity (Mus musculus [1]): Toxic; concentration at 2 h [2]: < 12.2 nM; Activity [3]: 147%; concentration at 0.25 h [4]: < 12.2 nM; Activity (Mus musculus [5]): Toxic; Activity [6]: Dose-dependent effect; concentration at 2 h [7]: < 12.2 nM; Stability (Liver [8]): 57%; Activity [9]: 134%; Activity [10]: 195%; Activity [11]: Dose-dependent effect; Stability (Liver [12]): 86%; Activity [13]: Dose-dependent effect; Stability (Liver [14]): 58%; concentration at 0.5 h [15]: < 12.2 nM; Activity [16]: 111%; Activity [17]: 207%; Activity [18]: 305%; Activity [19]: 119%; Activity [20]: 158%; CC50 at 18 h [21]: > 100 µM; Activity (Rattus norvegicus): inactive; Activity [22]: Dose-dependent effect; Activity [23]: 244%; Activity (Mus musculus [24]): Active; concentration at 1 h [25]: < 12.2 nM; Drug metabolism (Brain): 10 nM; Activity [26]: 178%
